ChEMBL document CHEMBL4304819, “Natural product pectolinarigenin exhibits potent anti-metastatic activity in colorectal carcinoma cells in vitro and in vivo” (2019)
Activity calls are given as the source filed them. No cut-off for these calls is given here.

Columns and labels:
[1] = tested on: CT26; experiment: Induction of apoptosis in mouse CT26 cells assessed as nuclear fragmentation up to 40 uM after 48 hrs by Hoechst 33258 staining-based fluorescent microscopic analysis; type: functional, cell-based
Procedure, shortened: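 CT26 cells plated at 1–2 × 10^5 per well on 18-mm coverslips in six-well plates for 24 h, then treated 48 h with PEC. Washed in cold PBS, fixed 15 min in 4% paraformaldehyde, stained with Hoechst 33258 (5 μg/ml). Nuclear morphology viewed by fluorescence microscopy (10×); positive cells counted, mean ± SD of three experiments.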

[2] = tested on: CT26; experiment: Antimetastatic activity against mouse CT26 cells allografted in Balb/c mouse assessed as reduction in weight of tumour nodules weight at 50 mg/kg, ip administered daily for 14 days starting from 6 days post implantation; type: functional, organism-based
Procedure, shortened: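 Female BALB/c mice (6–8 weeks) injected ip with 5 × 10^5 CT26 cells; from day 6, randomized (eight per group) to ip vehicle, 25 or 50 mg/kg once daily for 14 days. Abdominal circumference and body weight every 3 days; abdominal nodules counted by eye and weighed; spleens assessed; paraffin tumour sections immunostained (Ki-67, MMP-9, p-Stat3) with DAB detection.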

[3] = tested on: CT26; experiment: Inhibition of colony formation in mouse CT26 cells assessed as reduction in number of colonies up to 40 uM incubated for 24 hrs supplemented with fresh medium containing compound every 3 days for 12 days by crystal violet staining-based microscopic analysis; type: functional, cell-based
Procedure, shortened: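 400–800 cells per well seeded in 6-well plates; after 24 h, PEC (0–40 μM) added. Medium with or without compound replaced every three days for 12 days. Colonies washed in cold PBS, fixed in methanol, stained 15 min with 0.5% crystal violet and counted under a microscope. Mean ± SD of three experiments.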

[4] = tested on: HCT-116; experiment: Induction of apoptosis in human HCT116 cells assessed increase in Bax/Bcl2 protein ratio up to 40 uM after 48 hrs by Western blot analysis; type: functional, cell-based
Procedure, shortened: (§1)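 Cells treated 48 h at 0, 10, 20 and 40 μM, washed in cold PBS, lysed in RIPA; protein equalized by Lowry assay, resolved by SDS-PAGE, transferred to PVDF, blocked 1 h at 37 °C, primary antibody overnight at 4 °C, secondary 1 h, ECL detection, densitometry. β-actin loading control.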

[5] = tested on: CT26; experiment: Antimetastatic activity against mouse CT26 cells allografted in Balb/c mouse assessed as decrease in CD11b-positive/Gr1-positive myeloid cells level in peripheral blood at 25 mg/kg, ip administered daily for 14 days starting from 6 days post implantation by flow cytometric analysis (reference value: 33.2 %); type: functional; parameters: scale not given: the % may be the effect or the level left
[6] = tested on: CT26; experiment: Antimetastatic activity against mouse CT26 cells assessed as inhibition of MMP-9 expression after 48 hrs by Western blot analysis; type: functional, cell-based; procedure, shortened: as §1
[7] = tested on: HCT-116; experiment: Induction of apoptosis in human HCT116 cells assessed as viable cells at 20 uM after 48 hrs by Annexin V-FITC/propidium iodide staining-based flow cytometric analysis (reference value: 86.7 %); type: functional; details: HCT-116, 48 h, read-out: Activity
Procedure, shortened: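 Cells (1–2 × 10^5 per well) seeded in six-well plates 24 h, treated at 0–40 μM for 24 h or 48 h, harvested, washed twice in cold PBS, stained with Annexin V-FITC/PI and analysed by flow cytometry; early (Annexin V only) and late (Annexin V and PI) apoptotic fractions quantified; three experiments.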

[8] = tested on: HCT-116; experiment: Induction of apoptosis in human HCT116 cells assessed as increase in Bax protein expression up to 40 uM after 48 hrs by Western blot analysis; type: functional, cell-based; procedure, shortened: as §1
[9] = tested on: CT26; experiment: Induction of apoptosis in mouse CT26 cells assessed as decrease in pro-caspase-3 expression up to 40 uM after 48 hrs by Western blot analysis; type: functional, cell-based; procedure, shortened: as §1
[10] = tested on: CT26; experiment: Induction of apoptosis in mouse CT26 cells assessed as necrotic cells at 10 uM after 48 hrs by Annexin V-FITC/propidium iodide staining-based flow cytometric analysis (reference value: 1.80 %); type: functional
Procedure, shortened: (§2)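 CT26 cells seeded at 1–2 × 10^5 per well in six-well plates for 24 h, then exposed to PEC (0–40 μM) for 24 or 48 h. Cells harvested, washed twice in cold PBS, stained with Annexin V-FITC/PI and read by flow cytometry. Early apoptotic = Annexin V+ only; late apoptotic = Annexin V+/PI+. Mean ± SD of three experiments.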

[11] = tested on: SW48; experiment: Anticlonogenic activity against human SW48 cells assessed as reduction in colony formation up to 40 uM incubated for 24 hrs supplemented with fresh medium containing compound every 3 days for 12 days by crystal violet staining-based microscopic analysis; type: functional, cell-based
Procedure, shortened: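 Cells seeded at 400–800 per well in 6-well plates; after 24 h, treated with 0–40 μM in fresh medium (with or without compound) replaced every three days for 12 days. Colonies fixed in methanol, stained with 0.5% crystal violet for 15 min and counted by microscope; reported as surviving colonies, mean ± SD of three experiments.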

[12] = tested on: CT26; experiment: Induction of apoptosis in mouse CT26 cells assessed as early apoptotic cells at 10 uM after 48 hrs by Annexin V-FITC/propidium iodide staining-based flow cytometric analysis (reference value: 2.84 %); type: functional; procedure, shortened: as §2

In the case of `COc1ccc(-c2cc(=O)c3c(O)c(OC)c(O)cc3o2)cc1` [PECTOLINARIGENIN], the Activity [1] is reported as “Active”, the Activity [2] is reported as “Active” and the inhibition [3] is reported as “Active”. For the same compound, the Activity [4] was “Active”, the Activity [5] was 26.7% and the inhibition [6] was “Dose-dependent effect”. The viability at 20 µM [7] was 79.2%, the Activity [8] was “Active” and the Activity [9] was “Active”. The Activity [10] was 3.82%, the inhibition [11] was “Active” and the Activity [12] was 3.57%.
